Data published in ChEMBL document CHEMBL1123302, “Antagonists of substance P. Further modifications of substance P antagonists obtained by replacing either positions 7, 9 or 7, 8 and 11 of SP with D-amino acid residues” (J Med Chem, 1986).

Tests used:
[1] = molecular target: Metabotropic glutamate receptor 3 (Rattus norvegicus) (UniProt P31422); test: Antagonistic activity against Glutamate receptor in rat spinal cord at concentration of 25 uM.; type: functional, tissue-based
In short: (§1)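 Neonatal rat spinal cord, hemisected sagittally, superfused at 1 mL/min with oxygenated Krebs-Henseleit medium containing 0.5% urethane at room temperature. Agonists were given in 2-mL doses in the superfusate. Antagonist was superfused continuously for at least 15 min before agonist retesting. Read-out was ventral root depolarization (DC potential, ventral root vs cord body), measured as amplitude and area of response.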

[2] = molecular target: Metabotropic glutamate receptor 3 (Rattus norvegicus) (UniProt P31422); test: Antagonistic activity against Glutamate receptor in rat spinal cord at concentration of 50 uM.; type: functional, tissue-based; in short: as §1
[3] = molecular target: Metabotropic glutamate receptor 3 (Rattus norvegicus) (UniProt P31422); test: Antagonistic activity against Glutamate receptor in rat spinal cord at concentration of 5 uM.; type: functional, tissue-based; in short: as §1
[4] = molecular target: Metabotropic glutamate receptor 3 (Rattus norvegicus) (UniProt P31422); test: Antagonistic activity against Glutamate receptor in rat spinal cord at concentration of 10 uM.; type: functional, tissue-based; in short: as §1
[5] = molecular target: Substance-P receptor (Cavia porcellus) (UniProt P30547); test: In vitro inhibition of substance P induced contractions of the guinea pig ileum at 10 uM.; type: tissue-based
Chain of Substance-P receptor (Cavia porcellus) (P30547 whole entry): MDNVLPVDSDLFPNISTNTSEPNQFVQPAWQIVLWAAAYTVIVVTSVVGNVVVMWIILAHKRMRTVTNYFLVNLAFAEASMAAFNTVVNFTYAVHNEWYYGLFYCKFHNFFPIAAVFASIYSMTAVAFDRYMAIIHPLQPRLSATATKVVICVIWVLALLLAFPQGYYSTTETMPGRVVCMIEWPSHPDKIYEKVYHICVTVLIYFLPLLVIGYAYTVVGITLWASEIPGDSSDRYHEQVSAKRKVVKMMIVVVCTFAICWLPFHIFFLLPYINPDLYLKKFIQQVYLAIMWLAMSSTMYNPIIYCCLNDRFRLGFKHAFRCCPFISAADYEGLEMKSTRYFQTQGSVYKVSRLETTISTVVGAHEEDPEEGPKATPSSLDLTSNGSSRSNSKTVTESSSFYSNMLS
In short: (§2)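 Agonist (SP or SP(6-11)-hexapeptide) dose-response curves on a 3-min cycle with 1-min contact, then washout. Dose ratio = agonist EC50 with antagonist / EC50 alone. At least two preparations per compound; ratios below 2 taken as insignificant.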

[6] = molecular target: Substance-P receptor (Rattus norvegicus) (UniProt P14600); test: Antagonistic activity against Substance P receptor in rat spinal cord at concentration of 10 uM.
Chain of Substance-P receptor (Rattus norvegicus) (P14600 whole entry, looked up): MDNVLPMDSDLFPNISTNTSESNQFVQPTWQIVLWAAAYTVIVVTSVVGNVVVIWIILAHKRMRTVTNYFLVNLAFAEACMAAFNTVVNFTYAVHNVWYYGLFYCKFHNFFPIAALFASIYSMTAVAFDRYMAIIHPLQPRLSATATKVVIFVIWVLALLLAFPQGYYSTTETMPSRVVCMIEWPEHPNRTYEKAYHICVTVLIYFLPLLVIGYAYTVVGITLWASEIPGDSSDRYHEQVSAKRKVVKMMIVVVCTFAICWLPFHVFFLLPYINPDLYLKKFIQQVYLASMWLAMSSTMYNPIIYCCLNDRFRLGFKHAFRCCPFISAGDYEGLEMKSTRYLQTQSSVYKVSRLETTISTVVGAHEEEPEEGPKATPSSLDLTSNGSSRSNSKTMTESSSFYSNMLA

[7] = molecular target: Substance-P receptor (Rattus norvegicus) (UniProt P14600); test: Antagonistic activity against Substance P receptor in rat spinal cord at concentration of 25 uM.
[8] = test system: muscarinic acetylcholine receptor (Rattus norvegicus); test: Antagonistic activity against Carbachol receptor in rat spinal cord at concentration of 10 uM.
[9] = test system: muscarinic acetylcholine receptor (Rattus norvegicus); test: Antagonistic activity against Carbachol receptor in rat spinal cord at concentration of 50 uM.
[10] = molecular target: Substance-P receptor (Rattus norvegicus) (UniProt P14600); test: Antagonistic activity against Substance P(6-11) receptor in rat spinal cord at concentration of 10 uM.
[11] = molecular target: Substance-P receptor (Rattus norvegicus) (UniProt P14600); test: Antagonistic activity against Substance P(6-11) receptor in rat spinal cord at concentration of 25 uM.
[12] = molecular target: Substance-P receptor (Rattus norvegicus) (UniProt P14600); test: Antagonistic activity against Substance P(6-11) receptor in rat spinal cord at concentration of 50 uM.
[13] = molecular target: Substance-P receptor (Cavia porcellus) (UniProt P30547); test: In vitro inhibition of substance P (6-11) hexapeptide induced contractions of the guinea pig ileum at 5 uM.; type: tissue-based; in short: as §2
[14] = molecular target: Substance-P receptor (Cavia porcellus) (UniProt P30547); test: In vitro inhibition of substance P induced contractions of the guinea pig ileum at 5 uM.; type: tissue-based; in short: as §2
[15] = molecular target: Substance-P receptor (Cavia porcellus) (UniProt P30547); test: In vitro inhibition of substance P (6-11) hexapeptide induced contractions of the guinea pig ileum at 10 uM.; type: tissue-based; in short: as §2
[16] = molecular target: Substance-P receptor (Rattus norvegicus) (UniProt P14600); test: Antagonistic activity against Substance P receptor in rat spinal cord at concentration of 50 uM.
[17] = molecular target: Metabotropic glutamate receptor 3 (Rattus norvegicus) (UniProt P31422); test: Antagonistic activity against Glutamate receptor in rat spinal cord at concentration of 20 uM.; type: functional, tissue-based; in short: as §1
[18] = molecular target: Substance-P receptor (Cavia porcellus) (UniProt P30547); test: Antagonistic activity against Substance P receptor in guinea pig ileum at concentration of 1 uM.; type: functional, tissue-based
In short: (§3)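 Distal ileum from Dunkin-Hartley guinea pigs (300-350 g, both sexes), held in a 5-mL bath of Krebs solution at 37 °C gassed with 95% O2/5% CO2. Agonist dose-response curves ran on a 3-min cycle with 1-min contact, then washout. Dose ratio = agonist EC50 with antagonist / EC50 alone. At least two preparations per compound; ratios below two were taken as insignificant.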

[19] = molecular target: Substance-P receptor (Cavia porcellus) (UniProt P30547); test: Antagonistic activity against Substance P(6-11) receptor in guinea pig ileum at concentration of 1 uM.; type: functional, tissue-based; in short: as §3
[20] = molecular target: Substance-P receptor (Rattus norvegicus) (UniProt P14600); test: Antagonistic activity against Substance P receptor in rat spinal cord at concentration of 20 uM.
[21] = molecular target: Substance-P receptor (Rattus norvegicus) (UniProt P14600); test: Antagonistic activity against Substance P(6-11) receptor in rat spinal cord at concentration of 20 uM.

Chain of Metabotropic glutamate receptor 3 (Rattus norvegicus) (P31422 23-879 limits assumed): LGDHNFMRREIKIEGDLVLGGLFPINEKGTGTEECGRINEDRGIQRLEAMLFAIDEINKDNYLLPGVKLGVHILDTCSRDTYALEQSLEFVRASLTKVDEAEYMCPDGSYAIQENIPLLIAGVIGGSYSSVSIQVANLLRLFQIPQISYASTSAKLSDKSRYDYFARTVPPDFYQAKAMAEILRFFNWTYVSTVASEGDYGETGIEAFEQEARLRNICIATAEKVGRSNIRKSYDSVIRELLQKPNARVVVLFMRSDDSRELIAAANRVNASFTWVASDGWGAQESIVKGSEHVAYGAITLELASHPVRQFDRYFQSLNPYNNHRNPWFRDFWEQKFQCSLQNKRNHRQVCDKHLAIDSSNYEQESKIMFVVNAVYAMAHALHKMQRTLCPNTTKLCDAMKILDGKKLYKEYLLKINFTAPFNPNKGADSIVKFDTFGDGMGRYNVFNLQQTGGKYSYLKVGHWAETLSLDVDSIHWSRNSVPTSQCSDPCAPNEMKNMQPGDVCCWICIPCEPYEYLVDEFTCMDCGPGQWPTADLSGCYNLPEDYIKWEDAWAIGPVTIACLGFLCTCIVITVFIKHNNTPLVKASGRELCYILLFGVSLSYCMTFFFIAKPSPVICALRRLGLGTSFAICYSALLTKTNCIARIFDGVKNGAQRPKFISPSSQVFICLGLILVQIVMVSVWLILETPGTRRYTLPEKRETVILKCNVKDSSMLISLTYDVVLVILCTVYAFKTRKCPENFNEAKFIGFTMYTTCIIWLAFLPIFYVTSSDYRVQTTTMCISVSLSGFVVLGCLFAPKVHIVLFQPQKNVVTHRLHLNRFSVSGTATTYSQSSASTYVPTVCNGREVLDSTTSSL

| SMILES | Change in amplitude response [1] [%] | Change in amplitude response [2] [%] | Activity [5] [dose ratio] | Change in amplitude response [7] [%] | Change in amplitude response [11] [%] | Change in amplitude response [12] [%] | Activity [13] [dose ratio] | Activity [14] [dose ratio] | also measured |
| --- | --- | --- | --- | --- | --- | --- | --- | --- | --- |
| COC(=O)[C@@H](CCSC)NC(=O)[C@H](CC(C)C)NC(=O)CN(C)C(=O)[C@H](Cc1ccccc1)NC(=O)[C@@H](Cc1ccccc1)NC(=O)[C@H](CCC(N)=O)NC(=O)[C@H](CCC(N)=O)NC(=O)C1CCCN1C(=O)[C@H](CCCCNC(=O)OCc1ccccc1)NC(=O)C1CCCN1C(=O)[C@H](CCCN=C(N)N)NC(=O)OCc1ccccc1 (stereo in doubt) | -24 | -36 | – | – | – | – | – | – | Change in amplitude response [3]: -15% |
| COC(=O)[C@@H](CCSC)NC(=O)[C@H](CC(C)C)NC(=O)CNC(=O)[C@@H](Cc1c[nH]c2ccccc12)NC(=O)[C@@H](Cc1c[nH]c2ccccc12)NC(=O)[C@H](CCC(N)=O)NC(=O)[C@H](CCC(N)=O)NC(=O)[C@@H]1CCCN1C(=O)[C@H](CCCCNC(=O)OCc1ccccc1)NC(=O)[C@@H]1CCCN1C(=O)[C@H](CCCN=C(N)N)NC(=O)OCc1ccccc1 | -13 | – | 10.5 | 18 | -77 | -75 | – | – | Change in amplitude response [4]: -3%; Change in amplitude response [6]: 19%; Change in amplitude response [8]: -6%; Change in amplitude response [9]: -24%; Change in amplitude response [10]: -33% |
| COC(=O)[C@@H](CCSC)NC(=O)[C@H](CC(C)C)NC(=O)CN(C)C(=O)[C@H](Cc1ccccc1)NC(=O)[C@@H](Cc1ccccc1)NC(=O)[C@H](CCC(N)=O)NC(=O)[C@H](CCC(N)=O)NC(=O)C1CCCN1C(=O)OC(C)(C)C (stereo in doubt) | – | -4 | < 2 | 7 | -29 | -57 | < 2 | < 2 | Activity [15]: < 2 dose ratio; Change in amplitude response [16]: -12% |
| COC(=O)[C@H](CCSC)NC(=O)[C@H](CC(C)C)NC(=O)[C@@H](Cc1c[nH]c2ccccc12)NC(=O)[C@H](Cc1ccccc1)NC(=O)[C@@H](Cc1ccccc1)NC(=O)[C@H](CCCN=C(N)N)NC(=O)[C@H](CC(N)=O)NC(=O)[C@@H]1CCCN1C(=O)[C@H](CCCCNC(=O)OCc1ccccc1)NC(=O)[C@@H]1CCCN1C(=O)[C@H](CCCN=C(N)N)NC(=O)OC(C)(C)C | – | – | – | – | – | – | 5.1 | 2.8 | Change in amplitude response [17]: -9%; Activity [18]: 3.1 dose ratio; Activity [19]: 3.1 dose ratio; Change in amplitude response [20]: 17%; Change in amplitude response [21]: -85% |
